≈ marks a conversion by molar mass, not a printed value.
Columns and labels:
Assay type in all cases: functional
[1] = system: Enterococcus faecium; experiment: Evaluated for its antibacterial activity against Enterococcus faecium L4001
Summary of the method: (§1)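 Broth microdilution in AOAC broth with 4% dextrose, with compounds at 0.125-64 µg/mL. Inoculum was a 1:50 dilution of an overnight culture. Incubation at 37 °C with 8-10% CO₂ for about 20 h. MIC read as the first concentration showing no visible growth.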

[2] = system: Staphylococcus aureus; experiment: Evaluated for its antibacterial activity against Staphylococcus aureus 133
Summary of the method: (§2)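 Broth microdilution in AOAC broth with 4% dextrose. Compounds tested over 0.125-64 µg/mL. Wells inoculated with a 1:500 dilution of an overnight culture. Plates incubated at 37 °C under 8-10% CO₂ and read after about 20 h. MIC taken as the first concentration with no visible growth.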

[3] = system: Enterococcus faecalis; experiment: Evaluated for its antibacterial activity against Enterococcus faecalis 18513; summary of the method: as §1
[4] = system: Streptococcus pneumoniae; experiment: Evaluated for its antibacterial activity against Streptococcus pneumoniae G9a
Summary of the method: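 For S. pneumoniae, microdilution used BHI broth diluted 1:10 with 10% bovine serum, and compounds at 0.125-64 µg/mL. Wells received a 1:50 dilution of an overnight culture. Plates were kept at 37 °C in 8-10% CO₂ and read after about 20 h. MIC was the lowest concentration without visible growth.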

[5] = system: Staphylococcus epidermidis; experiment: Evaluated for its antibacteria activity against Staphylococcus epidermidis 18570; summary of the method: as §2
[6] = system: Streptococcus pyogenes; experiment: Evaluated for its antibacterial activity against Str. Pyogenes wacker; summary of the method: as §1
[7] = system: Escherichia coli; experiment: Evaluated for its inhibitory activity against prokaryotic translation by using Escherichia coli transcription-translation assay
Summary of the method: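 Coupled E. coli transcription-translation system with a luciferase reporter; inhibition of bacterial translation measured by luminescence read-out.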

[8] = system: Staphylococcus aureus; experiment: Evaluated for its antibacteria activity against Staphylococcus aureus; summary of the method: as §2

Compound | MIC [1] [µg/mL] | MIC [2] [µg/mL] | MIC [3] [µg/mL] | MIC [4] [µg/mL] | MIC [5] [µg/mL] | MIC [6] [µg/mL] | IC50 [7] [nM] | MIC [8] [µg/mL]
CC(C)/N=C(/N)NCCC[C@H](N)CC(=O)N(C)C1CN=C(NC(N)=O)NC1=O (stereo not given in full) |  | 12.5 (≈ 31.4 µM) |  |  |  |  | 12500 | 
CC/N=C(/N)NCCC[C@H](N)CC(=O)N(C)C1CN=C(NC(N)=O)NC1=O (stereo not given in full) |  | 6.3 (≈ 16.4 µM) |  |  |  |  | 12500 | 
CC(C)C(=N)NCCC[C@H](N)CC(=O)N(C)C1CN=C(NC(N)=O)NC1=O (stereo not given in full) |  | 3.2 (≈ 8.37 µM) |  |  |  |  |  | 

Molecules with a lower MIC [2], results first:

MIC [1] [µg/mL] | MIC [2] [µg/mL] | MIC [3] [µg/mL] | MIC [4] [µg/mL] | MIC [5] [µg/mL] | MIC [6] [µg/mL] | IC50 [7] [nM] | MIC [8] [µg/mL] | Compound
16 (≈ 43.3 µM) | 0.8 (≈ 2.17 µM) | 64 (≈ 173 µM) | 16 (≈ 43.3 µM) | 0.13 (≈ 0.352 µM) | 4 (≈ 10.8 µM) | 500 |  | C/N=C(/N)NCCC[C@H](N)CC(=O)N(C)C1CN=C(NC(N)=O)NC1=O (stereo not given in full)
8 | 0.4 | > 64 | 32 | 0.5 | 8 | 400 |  | C/N=C(/N)N(C)CCC[C@H](N)CC(=O)N(C)C1CN=C(NC(N)=O)NC1=O.Cl.Cl (stereo not given in full)
2 (≈ 5.63 µM) | 0.25 (≈ 0.703 µM) | > 16 | 16 (≈ 45 µM) | 0.25 (≈ 0.703 µM) | 8 (≈ 22.5 µM) |  |  | CN(C(=O)C[C@@H](N)CCCN=C(N)N)C1CN=C(NC(N)=O)NC1=O (stereo not given in full)
16 (≈ 45.1 µM) | 0.2 (≈ 0.564 µM) | > 64 | 16 (≈ 45.1 µM) | 0.2 (≈ 0.564 µM) | 1 (≈ 2.82 µM) | 100 | 0.2 (≈ 0.564 µM) | C/C(N)=N/CCC[C@H](N)CC(=O)N(C)C1CN=C(NC(N)=O)NC1=O (stereo not given in full)
2 (≈ 5.41 µM) | 0.025 (≈ 0.0677 µM) | 64 (≈ 173 µM) | 4 (≈ 10.8 µM) | 0.12 (≈ 0.325 µM) | 0.5 (≈ 1.35 µM) | 60 |  | CN(CCC[C@H](N)CC(=O)N(C)C1CN=C(NC(N)=O)NC1=O)C(=N)N (stereo not given in full)

— ChEMBL document CHEMBL1135784, “Novel antibiotics for the treatment of gram-positive bacterial infections” (J Med Chem, 2002)
